Converted amounts (≈) assume the structure as drawn.
Experiments:
[1] = test system: cytochrome P450 (CYP)3A4 and CYP3A5; assay: In vitro metabolism studies; format: in vitro ADME
[2] = Pharmacokinetics, multiple ascending dose; format: in vivo, human
In short: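 Amorphous oral suspension was given once daily for 10 days to fasted healthy men (n = 6 per dose), with intensive sampling on days 1 and 10. K₂EDTA plasma and urine were measured by LC-MS/MS with a ¹³C₆-labelled internal standard (validated 1–1,000 nmol/L plasma, 20–20,000 nmol/L urine). Noncompartmental analysis on actual times; CL/F = dose/AUC; CLR = amount excreted unchanged/AUC.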

[3] = test system: ex vivo calcium ionophore stimulated LTB4 production in whole blood; design: species or system human
In short: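 Lithium-heparin blood was drawn from dosed subjects 24 h before and just before dosing, then at set times after (SAD to 48 h; MAD daily predose and after last dose). Blood aliquots were stimulated in duplicate with 30 μM calcium ionophore A23187 or DMSO at 37°C, 100 rpm, for 30 min, then stopped on ice with EGTA. LTB₄ in plasma was measured by supported liquid extraction LC-MS/MS, against a baseline of the mean day 1/predose value.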

[4] = Human intestinal Ussing chamber metabolism; format: in vitro ADME; settings: data not shown
[5] = Human plasma protein binding; format: in vitro ADME
Caco‐2 = assay: Caco-2 permeability and efflux; format: in vitro ADME
[6] = test system: LTB4 production in human whole blood; assay: LTB4 production in human whole blood in vitro; format: cell-based; settings: read-out: IC50, inhibition of LTB4 production
[7] = Pharmacokinetics, single ascending dose; format: in vivo, human; settings: for AUC / CL/F / CLR / t½ / Cmax: geometric mean (%CV); for Tmax: median (range)
In short: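 Fasted (10 h overnight) healthy men received single oral doses of amorphous suspension, n = 6 per dose. K₂EDTA plasma and pooled urine were assayed by LC-MS/MS with a ¹³C₆-labelled internal standard (validated 1–1,000 nmol/L plasma, 20–20,000 nmol/L urine). Noncompartmental analysis used log-linear trapezoidal AUC extrapolated to infinity; CL/F = dose/AUC; CLR = amount excreted unchanged/AUC.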

[8] = Solubility of amorphous and crystalline form; format: physicochemical; settings: amorphous
logD = format: physicochemical; settings: pH 7.4
[9] = Clinical safety and tolerability in healthy subjects; format: in vivo, human; settings: for subjects reporting headache: active drug
In short: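 Healthy men aged 18–50 (BMI 18–30 kg/m², 50–100 kg), randomized, single-blind, placebo-controlled. SAD: single oral suspension doses of 25–1,200 mg, with sentinel pairs reviewed to 24 h. MAD: 60–600 mg once daily for 10 days. Vital signs, ECG, telemetry, clinical laboratory tests and adverse events were recorded before and after dosing and at follow-up 7–10 days post final dose.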

5‐LO [10] = settings: cited from earlier work
5‐LO [11] = settings: at‐risk patients with CAD ref 15; cited from earlier work
[12] = 60 mg OD, day 10, geometric mean (%CV)
[13] = 180 mg OD, day 1, geometric mean (%CV)
[14] = 180 mg OD, day 10, geometric mean (%CV)
[15] = 360 mg OD, day 1, geometric mean (%CV)
[16] = 360 mg OD, day 10, geometric mean (%CV)
[17] = 600 mg OD, day 1, geometric mean (%CV)
[18] = 600 mg OD, day 10, geometric mean (%CV)

Cc1cc(-c2ccc(C(=O)[C@@H]3CCCC[C@H]3C(=O)Nc3cnn4c3C(=O)NCC4)cc2)n[nH]1 [AZD5718]
CYP‐isoforms involved in the metabolism [1]: (CYP)3A4 and CYP3A5 | AUCτ ([2]; 60 mg OD, day 1, geometric mean (%CV)): 1,018 (22.4) nmol*h/L | Tmax ([2]; 60 mg OD, day 1, median (range)): 0.8 (0.5–2.0) h | Cmax ([2]; 60 mg OD, day 1, oral amorphous suspension, N = 6, geometric mean (%CV)): 167 nM | AUCτ [2, 12]: 1,386 (27.4) nmol*h/L | CL/F [2, 12]: 96.9 (27.4) L/h | CLR [2, 12]: 0.64 (16.0) L/h | Cmax [2, 12]: 220 nM | t½ [2, 12]: 11.6 (6.7) h | Tmax ([2]; 60 mg OD, day 10, median (range)): 0.5 (0.5–1.0) h | AUCτ [2, 13]: 3,732 (41.2) nmol*h/L | Cmax [2, 13]: 847 nM | Tmax ([2]; 180 mg OD, day 1, median (range)): 1.0 (1.0–1.0) h | AUCτ [2, 14]: 5,128 (46.9) nmol*h/L | CL/F [2, 14]: 78.6 (46.9) L/h | CLR [2, 14]: 0.75 (16.0) L/h | Cmax [2, 14]: 1240 nM | t½ [2, 14]: 11.2 (13.0) h | Tmax ([2]; 180 mg OD, day 10, median (range)): 1.0 (1.0–1.0) h | AUCτ [2, 15]: 10,350 (28.8) nmol*h/L | Cmax [2, 15]: 2560 nM | Tmax ([2]; 360 mg OD, day 1, median (range)): 1.0 (1.0–2.0) h | AUCτ [2, 16]: 12,760 (31.0) nmol*h/L | CL/F [2, 16]: 63.1 (31.0) L/h | CLR [2, 16]: 0.99 (5.2) L/h | Cmax [2, 16]: 3210 nM | t½ [2, 16]: 9.1 (10.7) h | Tmax ([2]; 360 mg OD, day 10, median (range)): 1.0 (1.0–1.0) h | AUCτ [2, 17]: 16,290 (48.6) nmol*h/L | Cmax [2, 17]: 4930 nM | Tmax ([2]; 600 mg OD, day 1, median (range)): 1.0 (1.0–1.0) h | AUCτ [2, 18]: 23,170 (47.4) nmol*h/L | CL/F [2, 18]: 58.0 (47.4) L/h | CLR [2, 18]: 0.72 (23.3) L/h | Cmax [2, 18]: 5690 nM | t½ [2, 18]: 9.9 (29.2) h | Tmax ([2]; 600 mg OD, day 10, median (range)): 1.5 (1.0–3.0) h | accumulation on repeated dosing ([2]; Ctrough, once daily dosing): small accumulation | time to steady state ([2]; repeated once daily dosing, Ctrough, visual inspection): ~3 days | LTB4 production inhibition throughout the day ([3]; MAD, 180, 360, and 600 mg doses, last day of repeated dosing): > 80% | mean LTB4 inhibition throughout the whole day ([3]; SAD, single doses of 300–1,200 mg): > 80% | fold lower IC50 for ex vivo stimulated LTB4 inhibition ([3]; compared with both AM103 and VIA2291): ~100 fold | metabolism kinetics [4]: saturable metabolism | human plasma protein binding [5]: 95.7% | Papp (Caco‐2): 24 10^−6 cm/s | efflux ratio (Caco‐2): 7.4 | IC50 [6]: 0.039 µM | AUC ([7]; 25 mg single dose): 376.3 (38.1) nmol*h/L | CL/F ([7]; 25 mg single dose): 148.8 (38.1) L/h | CLR ([7]; 25 mg single dose): 0.68 (39.4) L/h | t½ ([7]; 25 mg single dose): 10.3 (51.0) h | Tmax ([7]; 25 mg single dose): 3.0 (1.0–6.0) h | AUC ([7]; 50 mg single dose): 727.0 (15.4) nmol*h/L | CL/F ([7]; 50 mg single dose): 153.9 (15.4) L/h | CLR ([7]; 50 mg single dose): 0.62 (14.7) L/h | Cmax ([7]; 50 mg single dose): 81.6 nM | t½ ([7]; 50 mg single dose): 12.5 (33.3) h | Tmax ([7]; 50 mg single dose): 1.0 (1.0–3.0) h | AUC ([7]; 100 mg single dose): 1,441 (45.3) nmol*h/L | CL/F ([7]; 100 mg single dose): 155.6 (45.3) L/h | CLR ([7]; 100 mg single dose): 0.66 (41.0) L/h | Cmax ([7]; 100 mg single dose): 170 nM | t½ ([7]; 100 mg single dose): 12.7 (35.7) h | Tmax ([7]; 100 mg single dose): 1.0 (0.5–3.0) h | AUC ([7]; 300 mg single dose): 8,462 (20.1) nmol*h/L | CL/F ([7]; 300 mg single dose): 79.4 (20.1) L/h | CLR ([7]; 300 mg single dose): 0.67 (23.7) L/h | Cmax ([7]; 300 mg single dose): 2360 nM | t½ ([7]; 300 mg single dose): 13.7 (43.9) h | Tmax ([7]; 300 mg single dose): 1.0 (0.5–1.0) h | AUC ([7]; 600 mg single dose): 18,810 (42.1) nmol*h/L | CL/F ([7]; 600 mg single dose): 71.5 (42.1) L/h | CLR ([7]; 600 mg single dose): 0.70 (15.4) L/h | Cmax ([7]; 600 mg single dose): 5050 nM | t½ ([7]; 600 mg single dose): 11.4 (18.0) h | Tmax ([7]; 600 mg single dose): 1.0 (1.0–2.0) h | AUC ([7]; 1,200 mg single dose): 35,840 (33.8) nmol*h/L | CL/F ([7]; 1,200 mg single dose): 75.0 (33.8) L/h | CLR ([7]; 1,200 mg single dose): 0.62 (12.1) L/h | Cmax ([7]; 1,200 mg single dose): 6880 nM | t½ ([7]; 1,200 mg single dose): 10.3 (19.0) h | Tmax ([7]; 1,200 mg single dose): 1.5 (1.0–2.0) h | relative bioavailability of the crystalline formulation compared with the amorphous formulation ([7]; SAD, oral suspensions, results not presented): much lower | mean terminal half‐life ([7]; after single dose administration and at steady state, all doses): 10 to 12 h | dose‐linearity of exposure ([7]; single and multiple administration, except Ctrough in the MAD): more than dose proportional increase in exposure | median Tmax ([7]; single and multiple dose, amorphous suspension, fasted): ~1 h | renal clearance as share of total oral clearance ([7]; unchanged drug in urine): ~1% | solubility [8]: 20 µM (≈ 8.93 µg/mL) | logD (logD): 2.9 | subjects experiencing an AE on active drug ([9]; MAD study): 10 subjects | subjects reporting headache ([9]; MAD study): five | serious adverse events ([9]; SAD 25–1,200 mg and MAD 60–600 mg): no serious adverse events | safety and tolerability findings ([9]; SAD and MAD, healthy subjects): No clinically relevant safety and tolerability findings | subjects experiencing an AE on active drug ([9]; SAD study): 17 subjects | subjects reporting headache ([9]; SAD study): three | maximal tolerated dose ([9]; up to 1,200 mg single, 600 mg OD for 10 days): not established

C[C@H](C#Cc1ccc(Cc2ccc(F)cc2)s1)N(O)C(N)=O [VIA‐2291, Atreleuton]
ex vivo stimulated LTB4 production (5‐LO [10]; patients with ACS ref 13): reduced | noncalcified plaque volume (5‐LO [10]; patients with ACS ref 13): reduced | left ventricular ejection fraction (5‐LO [10]; patients with ACS, dose dependent ref 13, 14): improved

CC(c1cc2ccccc2s1)N(O)C(N)=O (centres unmarked) [zileuton]
flow‐mediated dilation in the brachial artery (5‐LO [11]): improved | leukotriene production in blood (5‐LO [11]): inhibited
